From paper PMC7047575 (The AAPS journal, 2018)
Counter-ions that a name gives are not always drawn.

Tests used:
nAChRs = settings: cited from earlier work
SERT = SERT (Rattus norvegicus, UniProt P31652); test: Synaptosomal [3H]5-HT uptake, rat striatal synaptosomes; type: biochemical
α7 nAChRs = α7 nAChRs (Rattus norvegicus, UniProt Q05941); test: [3H]MLA binding to rat brain membranes; settings: 0.1 nM - 0.1 mM
Procedure, shortened: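 Membranes from rat whole brain minus cortex and cerebellum, washed by repeated 31,000 g spins, with a 10 min 37°C incubation. Binding used 100–140 μg protein, test compound at 7–9 concentrations (0.1 nM–0.1 mM), and [3H]MLA added at 3 nM, in HEPES saline buffer pH 7.5, for 60 min at room temperature. Nonspecific binding was defined with 10 μM nicotine. Read-out by PEI-GF/B filtration and scintillation; n=3.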

DAT = DAT (Rattus norvegicus, UniProt P23977); test: Synaptosomal [3H]DA uptake, rat striatal synaptosomes; type: biochemical
VMAT2 = VMAT2 (Rattus norvegicus, UniProt Q01827); test: Vesicular [3H]DA uptake, rat striatal synaptic vesicles; type: biochemical
α4β2 nAChRs = α4β2 nAChRs (Rattus norvegicus, UniProt P09483+P12390); test: [3H]NIC binding to rat brain membranes; settings: 0.1 nM - 0.1 mM
[1] = tested on: METH-sensitized locomotor activity; test: METH-induced hyperactivity in METH-sensitized rats, GZ-11610 s.c.; type: in vivo, rat; settings: 1-30 mg/kg, 15 min before METH 1 mg/kg s.c., vs vehicle
hERG channels = hERG channels (Homo sapiens, UniProt Q12809); test: [3H]Dofetilide binding to hERG channels on HEK-293 cell membranes
[2] = tested on: METH-sensitized locomotor activity; test: METH-induced hyperactivity in METH-sensitized rats, GZ-11610 oral; type: in vivo, rat; settings: 5.6-300 mg/kg
locomotor activity = test: Locomotor sensitization to repeated METH administration; type: in vivo, rat
Procedure, shortened: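 Rats randomly assigned to METH or saline groups. Day 0: 60 min chamber habituation without injection. Distance traveled on Days 1 and 10 compared with saline controls and with Day 1.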

[3] = cited from earlier work
[4] = tested on: cells co-expressing VMAT2 and DAT; settings: dissociated cells co-expressing VMAT2 and DAT; cited from earlier work

Sequence of DAT (P23977 whole entry): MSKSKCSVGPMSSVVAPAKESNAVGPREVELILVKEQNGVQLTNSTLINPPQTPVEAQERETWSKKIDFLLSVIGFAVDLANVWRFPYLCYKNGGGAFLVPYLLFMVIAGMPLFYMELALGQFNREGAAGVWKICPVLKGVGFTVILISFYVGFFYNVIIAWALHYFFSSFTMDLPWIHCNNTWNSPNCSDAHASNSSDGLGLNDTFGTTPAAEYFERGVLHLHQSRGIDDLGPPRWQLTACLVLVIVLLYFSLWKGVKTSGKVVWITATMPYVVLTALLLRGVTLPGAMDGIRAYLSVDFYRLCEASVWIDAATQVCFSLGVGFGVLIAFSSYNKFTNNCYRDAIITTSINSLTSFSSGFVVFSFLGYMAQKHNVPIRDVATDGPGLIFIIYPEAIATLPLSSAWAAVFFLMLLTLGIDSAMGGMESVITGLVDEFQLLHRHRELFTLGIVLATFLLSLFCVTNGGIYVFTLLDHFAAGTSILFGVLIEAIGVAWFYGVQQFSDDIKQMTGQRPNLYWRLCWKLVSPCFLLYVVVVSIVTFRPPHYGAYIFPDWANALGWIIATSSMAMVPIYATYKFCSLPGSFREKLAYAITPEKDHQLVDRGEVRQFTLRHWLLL
Sequence of SERT (P31652 whole entry): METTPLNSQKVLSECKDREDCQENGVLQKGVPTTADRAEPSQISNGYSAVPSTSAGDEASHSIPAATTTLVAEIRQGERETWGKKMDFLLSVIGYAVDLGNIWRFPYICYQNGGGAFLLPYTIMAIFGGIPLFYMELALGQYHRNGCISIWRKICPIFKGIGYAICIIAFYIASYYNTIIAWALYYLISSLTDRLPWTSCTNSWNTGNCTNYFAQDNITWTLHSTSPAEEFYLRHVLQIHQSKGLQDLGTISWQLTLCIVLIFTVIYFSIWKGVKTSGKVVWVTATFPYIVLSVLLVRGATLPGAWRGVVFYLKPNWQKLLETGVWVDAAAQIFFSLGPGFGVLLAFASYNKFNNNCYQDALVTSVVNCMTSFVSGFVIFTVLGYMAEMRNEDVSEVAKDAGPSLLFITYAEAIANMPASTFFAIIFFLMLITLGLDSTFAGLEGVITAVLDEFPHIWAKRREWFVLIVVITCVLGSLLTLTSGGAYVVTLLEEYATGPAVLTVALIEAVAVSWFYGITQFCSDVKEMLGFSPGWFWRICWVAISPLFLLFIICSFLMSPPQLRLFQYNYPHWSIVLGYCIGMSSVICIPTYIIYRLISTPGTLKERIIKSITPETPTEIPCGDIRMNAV
Sequence of VMAT2 (Q01827 whole entry): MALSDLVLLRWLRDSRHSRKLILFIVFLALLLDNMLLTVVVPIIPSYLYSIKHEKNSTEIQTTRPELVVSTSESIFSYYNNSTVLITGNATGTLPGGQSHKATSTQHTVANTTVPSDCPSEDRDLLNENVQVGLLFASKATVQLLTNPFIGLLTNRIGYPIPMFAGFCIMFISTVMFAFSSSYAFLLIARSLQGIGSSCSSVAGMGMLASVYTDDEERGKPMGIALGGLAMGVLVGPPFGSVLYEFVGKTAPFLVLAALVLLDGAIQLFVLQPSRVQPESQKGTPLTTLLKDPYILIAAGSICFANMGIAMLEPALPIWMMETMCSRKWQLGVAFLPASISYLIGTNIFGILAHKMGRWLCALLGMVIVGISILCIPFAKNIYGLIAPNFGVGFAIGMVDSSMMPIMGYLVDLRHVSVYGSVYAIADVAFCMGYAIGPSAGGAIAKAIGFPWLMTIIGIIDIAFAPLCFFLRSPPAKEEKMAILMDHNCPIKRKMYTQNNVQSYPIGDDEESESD
Sequence of hERG channels (Q12809 whole entry): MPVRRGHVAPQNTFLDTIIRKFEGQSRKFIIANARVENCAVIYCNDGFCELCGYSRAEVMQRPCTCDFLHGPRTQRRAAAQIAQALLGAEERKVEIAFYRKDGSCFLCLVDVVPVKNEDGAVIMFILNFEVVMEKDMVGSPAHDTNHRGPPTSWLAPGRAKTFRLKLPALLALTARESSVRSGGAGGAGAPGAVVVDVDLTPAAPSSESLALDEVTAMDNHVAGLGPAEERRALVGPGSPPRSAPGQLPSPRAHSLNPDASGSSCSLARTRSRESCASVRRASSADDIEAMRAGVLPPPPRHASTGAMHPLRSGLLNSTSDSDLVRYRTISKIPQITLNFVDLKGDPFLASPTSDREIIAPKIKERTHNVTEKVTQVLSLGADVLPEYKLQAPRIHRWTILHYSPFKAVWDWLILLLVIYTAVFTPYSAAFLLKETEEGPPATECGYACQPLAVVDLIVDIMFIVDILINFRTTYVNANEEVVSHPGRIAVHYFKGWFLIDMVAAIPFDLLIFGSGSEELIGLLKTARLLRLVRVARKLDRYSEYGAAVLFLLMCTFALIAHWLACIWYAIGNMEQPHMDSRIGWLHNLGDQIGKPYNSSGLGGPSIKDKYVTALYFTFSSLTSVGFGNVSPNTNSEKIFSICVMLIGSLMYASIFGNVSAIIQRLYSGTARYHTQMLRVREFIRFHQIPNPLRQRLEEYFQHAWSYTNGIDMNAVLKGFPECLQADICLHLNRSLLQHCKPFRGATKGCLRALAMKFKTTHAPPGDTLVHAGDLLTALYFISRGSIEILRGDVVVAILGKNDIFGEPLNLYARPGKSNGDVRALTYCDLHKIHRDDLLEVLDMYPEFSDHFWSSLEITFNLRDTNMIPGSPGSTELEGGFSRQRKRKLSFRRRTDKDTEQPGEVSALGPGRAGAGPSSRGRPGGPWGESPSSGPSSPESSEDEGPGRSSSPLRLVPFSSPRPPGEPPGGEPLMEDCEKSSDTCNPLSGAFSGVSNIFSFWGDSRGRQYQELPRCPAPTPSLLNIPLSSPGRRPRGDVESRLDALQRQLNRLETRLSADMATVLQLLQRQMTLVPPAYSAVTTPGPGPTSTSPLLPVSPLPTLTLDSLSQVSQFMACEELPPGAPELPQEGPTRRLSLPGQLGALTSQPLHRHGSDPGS
Sequence of α7 nAChRs (Q05941 23-502): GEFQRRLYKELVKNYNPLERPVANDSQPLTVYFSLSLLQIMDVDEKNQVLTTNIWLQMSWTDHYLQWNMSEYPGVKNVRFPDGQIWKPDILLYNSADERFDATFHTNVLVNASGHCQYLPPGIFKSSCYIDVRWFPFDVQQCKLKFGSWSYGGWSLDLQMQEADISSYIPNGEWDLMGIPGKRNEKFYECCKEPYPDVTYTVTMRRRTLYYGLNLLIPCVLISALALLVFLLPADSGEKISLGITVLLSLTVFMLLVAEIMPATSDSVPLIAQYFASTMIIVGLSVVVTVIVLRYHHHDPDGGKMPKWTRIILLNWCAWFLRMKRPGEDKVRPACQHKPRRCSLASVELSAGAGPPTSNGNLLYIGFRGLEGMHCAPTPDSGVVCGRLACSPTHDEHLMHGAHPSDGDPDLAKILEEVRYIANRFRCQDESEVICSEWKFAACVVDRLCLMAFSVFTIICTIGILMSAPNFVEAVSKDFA
Sequence of α4β2 nAChRs (P09483 31-630): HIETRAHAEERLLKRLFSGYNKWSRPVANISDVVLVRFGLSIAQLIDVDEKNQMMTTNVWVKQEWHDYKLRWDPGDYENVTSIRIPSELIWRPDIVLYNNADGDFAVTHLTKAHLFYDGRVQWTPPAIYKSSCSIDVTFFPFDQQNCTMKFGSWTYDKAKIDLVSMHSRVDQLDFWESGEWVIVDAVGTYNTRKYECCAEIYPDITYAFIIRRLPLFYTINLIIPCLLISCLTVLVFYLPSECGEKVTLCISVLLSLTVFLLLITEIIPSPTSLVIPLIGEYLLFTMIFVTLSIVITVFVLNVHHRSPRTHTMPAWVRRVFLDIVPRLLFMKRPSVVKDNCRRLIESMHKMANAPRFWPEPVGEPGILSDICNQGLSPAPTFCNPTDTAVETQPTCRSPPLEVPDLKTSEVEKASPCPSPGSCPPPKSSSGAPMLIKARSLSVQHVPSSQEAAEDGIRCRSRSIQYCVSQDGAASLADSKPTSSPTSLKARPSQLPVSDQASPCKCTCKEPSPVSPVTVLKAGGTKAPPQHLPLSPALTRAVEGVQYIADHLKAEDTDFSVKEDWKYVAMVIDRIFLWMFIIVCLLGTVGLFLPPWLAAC
Sequence of α4β2 nAChRs (P12390 25-500): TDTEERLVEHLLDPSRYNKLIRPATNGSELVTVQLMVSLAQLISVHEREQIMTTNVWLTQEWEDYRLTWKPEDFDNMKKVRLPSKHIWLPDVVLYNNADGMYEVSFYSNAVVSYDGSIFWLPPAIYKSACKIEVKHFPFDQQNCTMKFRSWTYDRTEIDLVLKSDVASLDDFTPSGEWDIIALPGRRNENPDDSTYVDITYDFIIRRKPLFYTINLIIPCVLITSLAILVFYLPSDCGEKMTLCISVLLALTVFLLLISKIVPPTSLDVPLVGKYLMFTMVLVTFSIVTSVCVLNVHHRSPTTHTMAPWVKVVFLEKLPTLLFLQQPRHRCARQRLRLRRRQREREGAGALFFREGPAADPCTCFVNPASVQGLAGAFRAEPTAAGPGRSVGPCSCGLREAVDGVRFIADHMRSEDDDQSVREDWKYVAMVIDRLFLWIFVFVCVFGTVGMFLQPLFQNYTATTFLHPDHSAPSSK

Structure (SMILES): COc1ccc(CCC2CCCC(CCc3ccc(OC)cc3)N2C[C@@H](O)CO)cc1.Cl (stereo in doubt) [GZ-793A, R-N-(1,2-dihydroxypropyl)-2,6-cis-di-(4-methoxyphenethyl)piperidine hydrochloride]
- selectivity for VMAT2 over nAChRs (nAChRs): > 1000 fold

Structure (SMILES): COc1ccc(CCCN[C@H](C)Cc2ccccc2)cc1 [GZ-11610, R-3-(4-methoxyphenyl)-N-(1-phenylpropan-2-yl)propan-1-amine]
- Imax of [3H]5-HT uptake at SERT (SERT): > 95%
- Ki (SERT): 5.55 µM
- Imax, inhibition of [3H]MLA binding (α7 nAChRs): < 20%
- Ki (DAT): 2.51 µM
- Imax of [3H]DA uptake at DAT (DAT; 0.1 nM - 0.1 mM): > 95%
- maximal inhibition (Imax) of [3H]DA uptake at VMAT2 (VMAT2; 0.1 nM - 0.1 mM): > 95%
- Ki (VMAT2; read-out: Ki, inhibition of [3H]DA uptake at VMAT2, rat striatal synaptic vesicles): 0.0087 µM
- Imax, inhibition of [3H]NIC binding (α4β2 nAChRs): < 20%
- effect on distance traveled after METH in the METH-sensitized group [1]: dose-dependently reduced the distance traveled
- Ki (hERG channels): 9.5 µM
- Imax of [3H]dofetilide binding to hERG channels (hERG channels; HEK-293 cell membranes, 0.1 nM - 0.1 mM): > 80%
- effect on distance traveled after METH in the METH-sensitized group ([2]; 15 min before METH 1 mg/kg s.c., vs vehicle): reduced the distance traveled
- effect on locomotor activity in the saline group ([2]; one-way ANOVA): no significant GZ-11610 effects on locomotor activity

Structure (SMILES): CN[C@@H](C)Cc1ccccc1 [METH, (+)-Methamphetamine hydrochloride]
- distance traveled compared to saline, Day 10 (locomotor activity; METH 1 mg/kg s.c. once daily for 10 days): increased distance traveled (p < 0.05)
- distance traveled compared to saline, Day 1 (locomotor activity; acute METH 1 mg/kg s.c.): increased (p < 0.05) distance traveled
- LogP [3]: 2.10

Structure (SMILES): COc1cc2c(cc1OC)[C@H]1C[C@@H](O)[C@H](CC(C)C)CN1CC2 [dihydrotetrabenazene]
- reduction of METH-evoked DA efflux [4]: 60%

Structure (SMILES): CN1[C@@H](CC(=O)c2ccccc2)CCC[C@H]1C[C@H](O)c1ccccc1 [lobeline]
- reduction of METH-evoked DA efflux [4]: 60%
